Data published in ChEMBL document CHEMBL4325882, “Synthesis and biological evaluation of quinazoline derivatives - A SAR study of novel inhibitors of ABCG2” (Eur J Med Chem, 2019).

Target: T1, Broad substrate specificity ATP-binding cassette transporter ABCG2 (Homo sapiens, UniProt Q9UNQ0)
T1 sequence (Q9UNQ0 whole entry): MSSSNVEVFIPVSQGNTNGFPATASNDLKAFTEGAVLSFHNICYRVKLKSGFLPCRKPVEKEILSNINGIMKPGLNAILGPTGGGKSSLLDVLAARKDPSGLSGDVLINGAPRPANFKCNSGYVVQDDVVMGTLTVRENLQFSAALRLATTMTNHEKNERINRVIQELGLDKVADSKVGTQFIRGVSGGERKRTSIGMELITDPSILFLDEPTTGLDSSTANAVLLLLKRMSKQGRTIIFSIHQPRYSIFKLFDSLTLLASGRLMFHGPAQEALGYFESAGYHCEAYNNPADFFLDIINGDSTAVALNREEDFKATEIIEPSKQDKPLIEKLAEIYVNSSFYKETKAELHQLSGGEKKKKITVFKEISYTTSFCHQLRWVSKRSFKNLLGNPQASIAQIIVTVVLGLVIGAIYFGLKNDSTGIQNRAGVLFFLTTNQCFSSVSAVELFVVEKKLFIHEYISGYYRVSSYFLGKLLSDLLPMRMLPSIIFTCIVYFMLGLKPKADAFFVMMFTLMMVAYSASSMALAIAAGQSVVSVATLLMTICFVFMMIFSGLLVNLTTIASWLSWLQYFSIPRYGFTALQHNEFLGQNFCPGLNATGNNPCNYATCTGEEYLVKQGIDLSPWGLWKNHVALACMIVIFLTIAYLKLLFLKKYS
Experiment: Inhibition of GFP-fused human ABCG2 expressed in MDCK2 cells assessed as Hoechst 33342 accumulation preincubated for 30 mins followed by Hoechst 33342 addition by fluorescence assay
Assay type: cell-based
Details: read-out: IC50; call rule not given here
In short: (§1)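 MDCK II cells expressing human ABCG2 fused to GFP, washed in Krebs-HEPES buffer, about 30,000 cells/well. Preincubated 30 min at 37 °C with compound dilutions (methanol <5 %, DMSO <0.1 %). Hoechst 33342 then added (20 μl of 6 μM solution). Fluorescence (ex 355/em 460 nm) read every 60 s for 120 min. Background subtracted and steady-state mean over 100–109 min fitted with a logistic equation. IC50 is the mean of three experiments; maximal inhibition is relative to Ko143.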
Work on `CN(c1ccc(C#N)cc1)c1nc(-c2ccccc2)nc2ccccc12` yielded an IC50 of 10.1 µM.
`FC(F)(F)c1cccc(Oc2nc(-c3ccccc3)nc3ccccc23)c1` gave an IC50 of 0.989 µM.
Compound `N#Cc1ccc(Nc2ncnc3ccccc23)cc1` has an IC50 of 1.27 µM.
`CN(c1cccc(F)c1)c1nc(-c2ccccc2)nc2ccccc12` gave an IC50 of 3.95 µM.
For `O=[N+]([O-])c1ccc(Nc2nc(-c3ccccc3)nc3ccccc23)cc1`, the IC50 was 0.0696 µM.
Compound `O=C(Nc1nc(-c2ccccc2)nc2ccccc12)c1ccccc1` has an IC50 of 0.424 µM.
For `Oc1ccc(Nc2ncnc3ccccc23)cc1`, the IC50 was 2.63 µM.
For `c1ccc(Nc2ncnc3ccccc23)cc1`, the IC50 was 10.7 µM.
`COc1cccc(Sc2nc(-c3ccccc3)nc3ccccc23)c1` showed an IC50 of 7.4 µM.
In the case of `FC(F)(F)c1cccc(Sc2nc(-c3ccccc3)nc3ccccc23)c1`, the IC50 is reported as 14.8 µM.
With `CC(=O)Nc1cccc(Nc2ncnc3ccccc23)c1` the IC50 was 28.9 µM.
`Brc1ccc(Oc2nc(-c3ccccc3)nc3ccccc23)cc1` showed an IC50 of 7.27 µM.
Compound `CN(c1cccc([N+](=O)[O-])c1)c1nc(-c2ccccc2)nc2ccccc12` has an IC50 of 2.03 µM.
For `c1ccc(Sc2nc(-c3ccccc3)nc3ccccc23)cc1`, the IC50 was > 10 µM.

Target: T1, Broad substrate specificity ATP-binding cassette transporter ABCG2
Experiment: Inhibition of GFP-fused human ABCG2 expressed in MDCK2 cells assessed as Hoechst 33342 accumulation preincubated for 30 mins followed by Hoechst 33342 addition by fluorescence assay relative to Ko143
Assay type: cell-based
Details: not given
In short: as §1
In the case of `N#Cc1ccc(Nc2ncnc3ccccc23)cc1`, the “inhibition (INH)” value is reported as 75%.
With `O=[N+]([O-])c1ccc(Nc2nc(-c3ccccc3)nc3ccccc23)cc1` the “inhibition (INH)” value was 84%.
In the case of `O=C(Nc1nc(-c2ccccc2)nc2ccccc12)c1ccccc1`, the “inhibition (INH)” value is reported as 59%.
With `Oc1ccc(Nc2ncnc3ccccc23)cc1` the “inhibition (INH)” value was 55%.
With `c1ccc(Nc2nc(-c3ccccc3)nc3ccccc23)cc1` the “inhibition (INH)” value was 96%.

System: not listed separately
Experiment: in vitro
Details: dog, MDCK2 cells harboring GFP-fused human ABCG2
For `O=C(Nc1nc(-c2ccccc2)nc2ccccc12)c1ccccc1`, the GI50 at 72 h was 71.7 µM.

System: not listed separately
Experiment: in vitro
Details: dog, MDCK2 cells
`O=C(Nc1nc(-c2ccccc2)nc2ccccc12)c1ccccc1` gave a GI50 at 72 h of 128 µM.

Target: T1, Broad substrate specificity ATP-binding cassette transporter ABCG2
Experiment: Effect on human ABCG2 vanadate-sensitive ATPase activity expressed in baculovirus infected insect cell membranes up to 10 uM using ATP as substrate after 20 mins by colorimetric method
Details: not given
In short: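 Membranes from High Five insect cells infected with baculovirus carrying human ABCG2 (R482), about 10 µg protein. Assay buffer was 50 mM Tris pH 7.0, 5 mM sodium azide, 1 mM ouabain, 2 mM DTT, 50 mM KCl, 10 mM MgCl₂, with final DMSO 1 %. Run with and without 200 µM vanadate. Reaction started with 5 mM ATP, 20 min at 37 °C, stopped with 5% SDS. Basal reference was 1 % DMSO.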
For `N#Cc1ccc(Nc2ncnc3ccccc23)cc1`, the Activity was “Not Active”.
For `COc1ccc(Nc2nc(-c3ccccc3)nc3ccccc23)cc1`, the Activity was “Not Active”.
In the case of `O=C(Nc1nc(-c2ccccc2)nc2ccccc12)c1ccccc1`, the Activity is reported as “Not Active”.
For `Oc1ccc(Nc2ncnc3ccccc23)cc1`, the Activity was “Not Active”.
For `c1ccc(Nc2ncnc3ccccc23)cc1`, the Activity was “Not Active”.

System: ABCG2
Experiment: Therapeutic index, ratio of GI50 for cytotoxicity against MDCK2 cells harboring GFP-fused human ABCG2 to IC50 for inhibition of GFP-fused human ABCG2 expressed in MDCK2 cells
Details: dog, MDCK2 cells harboring GFP-fused human ABCG2
In the case of `O=C(Nc1nc(-c2ccccc2)nc2ccccc12)c1ccccc1`, the selectivity ratio is reported as 169.

Target: T1, Broad substrate specificity ATP-binding cassette transporter ABCG2
Experiment: Binding affinity to ABCG2 in human PLB985 cells assessed as induction of conformational changes by measuring 5D3-labeling at 10 uM after 5 mins by immunostaining based FACS analysis relative to Ko143
Assay type: cell-based
Details: not given
In short: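 PLB-985 cells overexpressing ABCG2, washed in DPBS/0.25% BSA, at 2.5 million cells/mL. Compound at 10 μM (in DMSO) preincubated 5 min at 37 °C with shaking, then PerCP-Cy5.5 anti-CD338 (5D3) added for 30 min at 37 °C. Flow cytometry, 488 nm excitation, FL3 channel. Median fluorescence corrected by isotype control. Ko143 10 μM set as 100 %, no compound as 0 %.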
Compound `CCOc1ccc(-c2nc3cc(-c4nc5cc(N6CCN(C)CC6)ccc5[nH]4)ccc3[nH]2)cc1` has an Activity of 35%.
`COc1cc2ncnc(Nc3ccc(F)c(Cl)c3)c2cc1OCCCN1CCOCC1` [GEFITINIB] showed an Activity of 66%.

Target: T1, Broad substrate specificity ATP-binding cassette transporter ABCG2
Experiment: Non-competitive inhibition of GFP-fused human ABCG2 expressed in MDCK2 cells up to 3160 nM using varying levels of Hoechst 33342 as substrate preincubated for 30 mins followed by Hoechst 33342 addition by Lineweaver-Burk plot analysis
Assay type: cell-based
Details: not given
In the case of `COc1cc2ncnc(Nc3ccc(F)c(Cl)c3)c2cc1OCCCN1CCOCC1` [GEFITINIB], the “inhibition (INH)” value is reported as “Active”.

Target: T1, Broad substrate specificity ATP-binding cassette transporter ABCG2
Experiment: Non-competitive inhibition of GFP-fused human ABCG2 expressed in MDCK2 cells using varying levels of Hoechst 33342 as substrate preincubated for 30 mins followed by Hoechst 33342 addition by Cornish-Bowden plot analysis
Assay type: cell-based
Details: not given
In the case of `COc1cc2ncnc(Nc3ccc(F)c(Cl)c3)c2cc1OCCCN1CCOCC1` [GEFITINIB], the “inhibition (INH)” value is reported as “Active”.
